High-throughput results deposited in PubChem BioAssay by several laboratories.
ADAM17 inh: inhibitors of human ADAM17. P78536. recombinant ADAM17, EDANS/DABCYL FRET peptide cleavage. inhibition, % at 6.95 µM. 370,000 tested, 0.83% active. AID 720648;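 active = inhibition above the mean of compounds lying between control limits plus 3 SD, set per campaign, cut at about 8.5% in these data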;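 also: 0% = DMSO-only wells as the low control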
Tn7 DDE FP: DD(E)-Tn7 binding inhibition, primary FP screen | P02675 | FP displacement of FITC-Tn7 peptide from fibrin DD(E); 0% = median of compound wells per plate | inhibition, % at 8.3 µM | 370,000 tested, 0.13% active | AID 720508;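 active = inhibition above the mean of compounds falling within the control limits plus 3 SD of them, cut at about 14% in these data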;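 also: 0% = plate median of compound wells and 100% = 10 µM Aha-Tn7 peptide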
Target sequence (P02675 whole entry, looked up): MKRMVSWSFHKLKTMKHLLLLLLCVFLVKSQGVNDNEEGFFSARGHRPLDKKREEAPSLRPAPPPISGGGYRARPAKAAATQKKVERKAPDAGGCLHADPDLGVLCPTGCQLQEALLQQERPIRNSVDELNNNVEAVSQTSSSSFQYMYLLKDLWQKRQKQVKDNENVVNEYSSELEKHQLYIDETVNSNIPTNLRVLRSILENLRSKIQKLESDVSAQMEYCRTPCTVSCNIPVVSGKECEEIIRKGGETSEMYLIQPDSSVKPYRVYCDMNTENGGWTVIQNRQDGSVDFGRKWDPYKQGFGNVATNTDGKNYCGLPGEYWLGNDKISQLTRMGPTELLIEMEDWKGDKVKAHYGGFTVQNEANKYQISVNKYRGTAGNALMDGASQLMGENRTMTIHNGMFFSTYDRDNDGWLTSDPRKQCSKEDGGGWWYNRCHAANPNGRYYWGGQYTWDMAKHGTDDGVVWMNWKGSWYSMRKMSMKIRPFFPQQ
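assay system = human clot-derived fibrin DD(E) complex | quantity = Fibrin-DD(E) at 2 µM final | timing = 10 min preincubation, 3 h with tracer, room temperature | signal = fluorescence polarization | measure = percent inhibition | benchmarks = high control wells with 10 µM unlabelled Aha-Tn7 peptide (full inhibition) | replicates = singlicate testing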
MT1-MMP act inh: MT1-MMP (human) activation inhibition. 360,000 tested, 0.061% active. GFP/RFP ratio change, % at 20 µM. HT1080 RFP-PRO-GFP cells, GFP/RFP ratio fluorescence, overnight; percent of plate control window, DMSO zero. AID 651647. P50281;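 active = GFP/RFP ratio change of at least 30% with cell ATP level not reduced by more than half and red fluorescence within 50% of control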
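Assay system – RFP-PRO-GFP reporter HT1080 cells · Compound dosing – single dose of 20 µM compound, 1% DMSO final · Incubation – overnight compound exposure at 37 °C · Measure – GFP/RFP fluorescence ratio · Benchmarks – DMSO wells and RFP-L50D-GFP cells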
ADAM10 inh: inhibitors of human ADAM10; recombinant ADAM10, EDANS/DABCYL FRET peptide cleavage, 3 h; inhibition, % at 7 µM; 370,000 tested, 0.62% active;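 active = inhibition above a per-campaign cutoff equal to the mean of compounds falling between control-based bounds plus 3 SD, cut at about 20% in these data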;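 also: 0% = DMSO wells while the 100% control is not disclosed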
DDE Tn6 FP inh: DD(E)-Tn6 binding inhibition, primary FP screen; P02675; Fibrin DD(E) TRITC-Tn6 fluorescence polarization displacement; inhibition, % at 8.3 µM; 370,000 tested, 0.21% active; AID 720509;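 active = inhibition above a per-campaign cutoff: mean of compounds within control limits plus 3 SD, cut at about 15% in these data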;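 also: 0% = median of all compound wells on the plate and 100% = blocking peptide control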
ADAM10 confirm: confirmation of inhibitors of human ADAM10; shares compounds with ADAM10 inh; ADAM10 QFRET peptide cleavage, EDANS fluorescence; inhibition, % at 6.95 µM; 2,100 tested, 1% active; AID 743208;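 active = inhibition above about 20% chosen separately for each screening run, limit read from the data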;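 also: 0% = DMSO wells and 100% = marimastat wells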
ADAM17 counter: inhibits human ADAM17 in ADAM10 exosite counter-screen. 2,100 tested, 0.5% active. ADAM17 QFRET peptide cleavage, EDANS fluorescence. AID 743214. shares compounds with ADAM10 inh. inhibition, % at 6.95 µM;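 active = mean triplicate inhibition above the solvent-only control wells' mean plus 3 SD, cut at about 12% in these data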;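 also: 0% = DMSO wells and 100% = marimastat wells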
Starred values were filed as active, the others as inactive; . = no result given. Most compounds without a hit are left out; they make up all but 1.6% or so of the library.

SMILES	ADAM17 inh	Tn7 DDE FP	MT1-MMP act inh	ADAM10 inh	DDE Tn6 FP inh	ADAM10 confirm	ADAM17 counter
Cc1c(C2(O)CCCCC2)[nH]c2ccc(C(F)(F)F)cc12	8.5	-6.8	6.5	20.2*	-10.3	5.8	2.3
CCCCNC(=O)C1(C(=O)C2CC2)CC(c2ccccc2C(F)(F)F)=NO1 (configuration not stated)	-1.1	1.5	.	-2.0	7.3	.	.
NC(=O)C(c1ccc(Cl)cc1)c1ccc(Sc2ccc(Cl)cc2)nn1 (configuration not stated)	4.3	3.1	0.4	23.2*	-4.1	4.2	0.6
COc1ccc(S(=O)(=O)NCc2ccccn2)cc1OC	0.0	2.3	-1.6	-2.8	-1.8	.	.
CCC[C@H]1[C@H](N)CC[C@@]23CCCN2C(=O)CCC[C@@H]13	-1.9	-5.5	.	-7.4	-1.9	.	.
CCN(CC)c1ccc(NC(=O)COC(=O)C2CCN(c3ccc(C(F)(F)F)cn3)CC2)cc1	0.8	13.6	2.1	-4.5	-2.6	.	.
O=C(COc1ccccc1Cl)N1CCN(c2ccc([N+](=O)[O-])c(N3CCCCC3)c2)CC1	-0.7	-3.0	2.8	-1.6	6.5	.	.
COc1cccc(C(=O)N[C@H](C(=O)N2CCC[C@H]2C(=O)NCCc2ccccc2Cl)c2ccccc2)c1	-1.7	-2.2	.	-2.7	-11.2	.	.
Cc1cccc([C@@H]2[C@@H]3C(=O)N(Cc4ccccc4)C(=O)[C@@H]3[C@]3(Cc4ccccc4)C(=O)N(c4ccc(C(F)(F)F)cc4)C(=O)N23)c1	8.0	3.4	0.7	20.5*	-4.6	13.5	7.2
Clc1cccc(CON/C=N/c2ncnc3sccc23)c1	6.4	-9.7	0.5	21.2*	-5.6	2.2	0.7
O=[N+]([O-])c1cccc(C2NCC(c3ccccc3Cl)c3c2[nH]c2ccccc32)c1 (configuration not stated)	5.4	0.7	-2.6	21.3*	-6.8	5.5	3.0
COc1ccc(/C=N/NC(=O)Cc2csc(Nc3cccc(C(F)(F)F)c3)n2)c(OC)c1	5.5	5.7	4.8	24.9*	3.0	8.7	2.7
COc1ccc(OC(F)(F)F)cc1CC1(C)C(=O)Nc2ccc(-c3ccsc3)cc21 (configuration not stated)	8.6	-3.2	-12.9	25.9*	0.4	10.9	3.3
CCc1ccc([C@H]2[C@@H]3C(=O)C[C@@H]4C(=O)N(C5CCCCC5)C(=O)[C@@H]4[C@@H]3CN2S(=O)(=O)c2ccc(C)cc2)cc1	8.1	-6.3	-6.7	20.1*	-0.1	4.5	1.4
COCCN1C(=O)N(c2cccc(OC)c2)C(=O)C1CC(=O)Nc1ccc(OC)cc1 (configuration not stated)	-0.6	0.7	-0.2	9.9	3.8	.	.
O=C(O)c1ccc(C#Cc2cccc(F)c2)cn1	-3.2	-0.1	.	26.0*	-2.8	0.7	0.5
Cc1cccc([C@@H]2[C@@H]3C(=O)N(Cc4ccccc4)C(=O)[C@@H]3[C@]3(Cc4ccccc4)C(=O)N(c4ccccc4)C(=O)N23)c1	4.3	2.0	-1.0	22.4*	-1.5	2.0	1.9
CC(C)(C)C1=CC(CC(N)=O)(C(C)(C)C)OC1=O (configuration not stated)	-1.3	-5.5	.	-1.1	-5.6	.	.
Cn1c(N/N=C/c2cccs2)nc2c1c(=O)n(Cc1ccccc1)c(=O)n2C	5.1	-9.7	3.3	26.0*	-4.1	8.8	5.1
C=CCN1C[C@H](COC(=O)c2cccc(OC)c2)Oc2cccc(F)c2S1(=O)=O	1.4	5.6	.	-4.1	-5.0	.	.
O=C1NC(c2ccccc2)(c2ccccc2)C(=O)N1CNc1ccccn1	-4.5	-3.3	.	-9.8	-7.0	.	.
C=CCC[C@H](Cc1ccc(F)cc1)C(=O)OC[C@H](Cc1c[nH]c2ccccc12)NC(=O)[C@H](CC=C)CC(=O)N[C@H](CO)Cc1ccccc1	6.2	7.1	-0.3	20.9*	2.6	9.2	2.8
COCCN1Cc2cc(C(=O)OC)c3c(c2C1=O)c1ccccc1n3S(=O)(=O)c1ccc(C)cc1	3.5	-4.7	.	-6.1	-0.9	.	.
CCOc1ccc(/C=N/NC(=O)Cc2csc(Nc3cccc(C(F)(F)F)c3)n2)c(OCC)c1	8.2	0.6	-3.2	20.4*	-2.2	12.1	3.5
CC(C)(C)NC(=O)NC(=O)COc1ccc(Br)cc1Br	6.2	2.0	4.3	20.2*	-1.0	2.0	-0.4
SMILES	ADAM17 inh	Tn7 DDE FP	MT1-MMP act inh	ADAM10 inh	DDE Tn6 FP inh	ADAM10 confirm	ADAM17 counter
C=CCC[C@@H](Cc1ccc(F)cc1)C(=O)OC[C@H](Cc1c[nH]c2ccccc12)NC(=O)[C@H](CC=C)CC(=O)NCCO	8.1	1.2	4.8	22.0*	7.4	5.9	1.0
CCOC(=O)C(Cc1ccnc2ccccc12)=NO	1.2	5.3	3.3	19.9*	3.0	-0.5	-0.5
CCCNS(=O)(=O)c1ccc(CCC(=O)Nc2cc(Cl)ccc2Oc2ccccc2)cc1	6.6	-2.6	-9.3	20.9*	-0.1	5.4	2.8
CC(C)(C)OC(=O)NCCCC[C@H](NC(=O)c1nc[nH]c1C(=O)NC(c1ccccc1)c1ccccc1)C(=O)OC(C)(C)C	8.2	-7.7	-20.0	22.0*	-6.2	13.6	4.7
Cc1ccc(CNC(=O)c2cccc3c2C(=O)c2ccc(N4CCCCC4)cc2S3(=O)=O)cc1	4.5	10.4	-105.2	20.8*	2.8	6.9	0.4
COc1ccc(CNC(=O)O[C@@H]2C[C@H]3C(=O)N(c4ccccc4)C(=O)[C@H]3[C@@]3(CN(S(=O)(=O)c4ccc(C)cc4)C[C@H]3C)[C@@H]2O)cc1OC	6.0	-5.2	-7.2	19.8*	0.2	0.7	0.5
CC(C)CNS(=O)(=O)c1ccc(CCC(=O)N2CCN(Cc3ccc4c(c3)OCO4)CC2)cc1	0.2	-3.6	-1.3	6.3	1.9	.	.
CCC(=O)OC1(C)C(=O)C=C2C=C(CCCC(=O)OC)OC=C2C1=O (configuration not stated)	-8.3	2.3	-2.6	-11.6	7.2	.	.
COC(=O)[C@]12C[C@H](CC(=O)NCc3ccccc3)C(=O)N(Cc3ccco3)C1=C[C@H](C(C)C)O[C@@H]2C1CC1	1.6	0.9	.	0.9	-4.0	.	.
CCc1ccc([C@H]2[C@@H]3C(=O)C[C@@H]4C(=O)N(Cc5ccccc5)C(=O)[C@@H]4[C@@H]3CN2S(=O)(=O)c2ccc(C)cc2)cc1	3.9	1.8	-0.8	23.1*	-10.2	6.4	2.5
O=c1oc2c3c4c(cc2s1)CCCN4CCC3	-2.4	6.8	-53.1	-2.4	2.4	.	.
Cc1ccccc1-n1c(Cn2c(=O)sc3ccccc32)nnc1SC(C)C	-0.7	2.7	-4.2	77.9*	4.7	-1.5	-0.4
COCCN(C(=O)c1cc2c(s1)CCCCC2)c1c(N)n(Cc2ccccc2)c(=O)[nH]c1=O	-0.9	7.2	5.2	-13.9	-8.5	.	.
O=S(=O)(CS(=O)(=O)c1ccc(Br)cc1)c1ccc(Br)cc1	-5.7	7.3	.	-5.3	1.1	.	.
